Screens: PubChem BioAssay, Broad Institute
Sampled rows, rich in hits. Any-hit rate of the full collection: about 2.8%.
SR-BI HDL uptake – inhibitors of SR-BI mediated HDL lipid uptake, primary screen, ldlA[mSR-BI] cells, fluorescence, single point. Scavenger receptor class B member 1 (Mus musculus), Q61009. ldlA[mSR-BI] CHO cells, DiI-HDL uptake fluorescence, 3 h. inhibition, % at 12.5 µM. 320,000 tested, 0.96% active. AID 488896, 2010;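 active = mean replicate inhibition of at least 70% and a set share of replicates each scoring 70 or more; inconclusive = meets just one of the two criteria; inactive = fails both criteria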;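 also: 0% = median of neutral control wells and 100% = median of positive control wells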
SR-BI uptake up – activators of SR-BI mediated DiI-HDL uptake, primary screen, ldlA[mSR-BI] CHO cells, DiI fluorescence. 3 h; 100 = double the neutral-control signal. 320,000 tested, 0.096% active. activation, % at 12.5 µM;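 active = mean replicate activation of at least 60% and every replicate at or above 60%; inconclusive = mean or all-replicate condition met, but not both; inactive = mean below 60% and not all replicates reaching 60%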;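 also: 0% = median plate neutral-control signal and 100% = twice that signal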
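material = CHO ldlA[mSR-BI] cells | medium = Ham's F12 with 0.5% BSA, HEPES 25 mM, pH 7.4 | reagent = fluorescent DiI-HDL, 10 µg/mL final | compound dosing = single-point compound dose | incubation = 3 h, 37 °C | measured by = bottom-read fluorescence, 550/595 nm | measure = HDL uptake via cellular fluorescence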
dFosB activator – activators of delta FosB homodimer, primary screen, biochemical, fluorescence polarization, TAMRA-CDK5 oligo, single point; 340,000 tested, 0.99% active; purified delta FosB; percent of positive-control signal above neutral wells; Protein FosB (Mus musculus), P13346; AID 493131, 2011; activation, % at 25 µM;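 active = mean activation above about 17%, with every replicate also reaching it, limit read from the data, passing the limit was not always enough; inconclusive = only one of the two conditions met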
Target sequence (P13346 whole entry, looked up): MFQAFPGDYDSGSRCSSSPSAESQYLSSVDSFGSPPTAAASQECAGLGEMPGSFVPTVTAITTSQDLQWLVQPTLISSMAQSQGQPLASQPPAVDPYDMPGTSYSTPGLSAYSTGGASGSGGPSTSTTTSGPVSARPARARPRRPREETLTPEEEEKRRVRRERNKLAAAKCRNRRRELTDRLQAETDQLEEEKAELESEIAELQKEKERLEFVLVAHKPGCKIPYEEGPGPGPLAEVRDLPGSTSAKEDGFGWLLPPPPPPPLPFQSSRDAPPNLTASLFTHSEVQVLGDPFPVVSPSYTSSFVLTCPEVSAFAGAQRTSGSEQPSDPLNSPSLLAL
CAL PDZ FP-1 – untagged CAL PDZ binding inhibitors, primary screen, biochemical, fluorescence polarization, HTS. AID 602252, 2012. inhibition, % at 24.9 µM. 300,000 tested, 0.92% active. Golgi-associated PDZ and coiled-coil motif-containing protein (Homo sapiens), Q9HD26. purified CAL PDZ, TMR-peptide fluorescence polarization, 1 h;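 active = mean inhibition of at least 30% with at least half of replicates also reaching 30%; inconclusive = no clear call, values can overlap the other calls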;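 also: 0% = DMSO neutral control and 100% = excess unlabeled competitor peptide PRC23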
CAL PDZ FP-2 – CAL PDZ peptide-binding inhibitors, primary screen, biochemical, fluorescence polarization, Cer-tagged CAL PDZ, HTS | Golgi-associated PDZ and coiled-coil motif-containing protein (Homo sapiens), Q9HD26 | purified CAL PDZ, TMR-peptide fluorescence polarization, 1 h | inhibition, % at 20 µM | 330,000 tested, 0.02% active;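 active = highest replicate inhibition of at least 40%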;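 also: plate controls were DMSO neutral control wells for no effect and unlabeled competitor peptide control wells for full effect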
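System: purified tagged CAL PDZ domain construct (CerCALP). Schedule: 1 h incubation at room temperature before polarization reading. Medium: 25 mM sodium phosphate pH 7.4, 150 mM NaCl, TCEP, IgG, Thesit. Read-out: percent inhibition from loss of millipolarization. Measured by: FP readout, S and P plane fluorescence. Probe or stimulus: fluorescent TMR peptide probe.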
* marks the source's active call; other numbers are inactive results; u = inconclusive; x = not tested or not shown.

SMILES	SR-BI HDL uptake	SR-BI uptake up	dFosB activator	CAL PDZ FP-1	CAL PDZ FP-2
CCC(=O)Nc1cccc(C2=NN(c3ccccc3)C(c3ccc(OC)cc3)C2)c1 (stereo not drawn)	70.3*	-70.3	-15.6	-2.3	-0.3
COc1cc(OC)cc(C(=O)Oc2c(CN3CCOCC3)cc(Cl)c3cccnc23)c1	-5.9	5.9	-10.7	1.3	0.2
COc1ccc(NC(=O)c2cc(-c3cc(C)cc(C)c3O)n[nH]2)cc1Cl	46.0	-46.0	7.6	-8.1	-1.2
O=C(Nc1cccc(C(F)(F)F)c1)Nc1ccc(N2CCCC2)c(S(=O)(=O)Nc2ccccc2Cl)c1	91.0*	-91.0	3.2	-8.5	-1.4
COc1cc(/C=C/C(=O)N2CCN(CC(O)COc3ccccc3)CC2)cc(OC)c1OC (stereo not drawn)	79.2*	-79.2	1.1	0.6	-0.6
CN(c1ccccc1)S(=O)(=O)c1ccc(Cl)c(C(=O)NCc2ccccc2CN2CCCC2)c1	-10.3	10.3	-4.7	12.8	-0.9
COc1ccc(C(=O)COC(=O)c2cccnc2SC)cc1	23.7	-23.7	6.3	-3.0	-2.7
N#Cc1nc(-c2ccc(OCc3ccccc3)cc2)oc1N1CCOCC1	71.0*	-71.0	-9.6	x	-0.4
CC(C)c1nc2cc(C(=O)N(C)C3CCOCC3)ccc2o1	-14.3	14.3	-3.9	43.5*	-1.0
Cc1ccccc1NC(=S)c1nc2ccccc2[nH]1	78.7*	-78.6	-2.6	5.9	-0.6
Cc1cccc(C(=O)Nc2cc(NC(=O)c3cccs3)ccc2C)c1	74.4*	-74.4	-2.6	0.4	-0.9
CCOc1cc(C)c(Cl)cc1S(=O)(=O)N(CC)CC	8.3	-8.3	-5.9	73.8*	-0.5
O=[N+]([O-])c1ccc(O)c(CSc2nnnn2-c2ccccc2)c1	-27.1	27.1	-2.8	x	-1.2
CCCC(C)C(=O)Nc1nc(C)c(-c2csc(Nc3cc(Cl)ccc3C)n2)s1 (stereo not drawn)	82.2*	-82.2	-2.3	-1.4	0.1
Cc1ccc(N(CC(=O)NCc2ccccc2)C(=O)CCC(=O)Nc2ccccn2)cc1	x	x	-2.0	-6.1	-1.4
O=C(O)c1ccccc1NS(=O)(=O)c1cccc(C(F)(F)F)c1	-23.1	23.1	-0.5	x	-3.8
CCOC(=O)Nc1ccc2c(c1)N(C(=O)CN1CCN(CCO)CC1)c1ccccc1CC2	12.1	-12.1	2.2	2.4	-0.5
O=C1/C(=C/c2ccc([N+](=O)[O-])cc2)C=C(c2ccccc2)N1c1ccc(O)cc1	u	-72.8	-12.4	1.7	-2.8
CCOc1ccccc1NC(=O)CCCNC(=O)Cn1cnc2sc(C)c(C)c2c1=O	72.4*	-72.4	-13.2	-3.6	-0.4
CCOc1ccccc1NC(=O)c1csc(C)c1C	81.3*	-81.3	-5.6	-1.6	-1.7
O=C(CNC(=O)c1cccc(Cl)c1)Nc1ccc(F)c(F)c1F	x	x	-1.8	0.5	0.3
Cn1c(SCC(=O)Nc2ccc3c(c2)OCCO3)nnc1-c1ccccn1	0.0	0.0	-0.7	-1.9	7.0
CCOC(=O)C(=CNc1nc(-c2ccc3ccccc3c2)cs1)C(=O)OCC	13.4	-13.4	-1.6	2.1	-1.6
CC(=O)N1c2ccc(S(=O)(=O)N(C)CC(=O)NC3CCCC3)cc2CC1C (stereo not drawn)	-21.4	21.4	-0.3	-1.0	-2.2
COc1ccc(CCn2c(=O)[nH]c3cc(C(=O)N4CCN(c5ccccc5)CC4)ccc3c2=O)cc1OC	66.5	-66.5	-3.1	-2.8	-1.3
SMILES	SR-BI HDL uptake	SR-BI uptake up	dFosB activator	CAL PDZ FP-1	CAL PDZ FP-2
Cc1ccc(C2C(N)C(=O)N2c2ccc(C)cc2)cc1 (stereo not drawn)	-8.8	8.8	-7.7	-3.5	-0.3
O=C(O)CCC(=O)Nc1ccc(C(=O)OCC(=O)c2ccc(Cl)cc2Cl)cc1	-14.3	14.3	0.4	-4.4	-0.2
NS(=O)(=O)c1ccc(CNC(=O)C(c2ccccc2)c2ccccc2)cc1	-31.0	31.0	-5.2	-1.2	-7.6
C/C(CCc1oc2c(Br)cc(Br)cc2c1-c1ccc(C)o1)=N\O	77.8*	-77.8	-15.2	-4.1	3.3
NC(=O)C1CCCN(C(=O)CCCNC(=O)c2ccc(Cl)cc2)C1 (stereo not drawn)	-20.9	20.9	2.4	73.3*	-0.7
CN(CC(=O)Nc1ccc(F)c(F)c1F)C(=O)C1COc2ccccc2O1 (stereo not drawn)	-10.6	10.6	2.3	x	-0.2
O=C(CNC(=O)c1ccc(S(=O)(=O)N2CCCC2)cc1)N/N=C/c1ccc(Cl)cc1	72.1*	-72.1	0.2	-0.8	-1.2
NS(=O)(=O)c1cccc(NC(=O)COC(=O)CCC2CCCC2)c1	-9.2	9.2	0.1	84.9*	-0.3
CC1CN(C(=O)Cn2cc(SCC(=O)N3CCOCC3)c3ccccc32)CC(C)O1 (stereo not drawn)	1.4	-1.4	3.2	-1.9	-1.1
COc1ccc(-n2c(SCC(=O)Nc3cc(C)on3)nc3c([nH]c4ccccc43)c2=O)cc1OC	3.4	-3.4	24.6*	4.1	-1.0
COc1cc(OC)cc(-c2c(C#Cc3ccsc3)c3cc(-c4ccc5cc[nH]c5c4)ccc3n2C)c1	72.4*	-72.4	-0.2	-1.3	0.9
CCCCCC(=O)Nc1nc(C)c(-c2csc(Nc3cc(Cl)ccc3C)n2)s1	79.1*	-79.1	-1.5	-6.3	0.2
COc1ccc(NC(=O)c2cc(-c3ccco3)nc3ccccc23)cc1S(=O)(=O)N1CCOCC1	89.1*	-89.1	-18.9	-2.1	-2.9
C=CCOc1ccc(CN(C)C(=O)c2ccc(CNS(=O)(=O)c3ccc(C)c(C)c3)cc2)cc1	14.5	-14.5	-10.3	-5.9	-0.4
COc1ccccc1CC(=O)Nc1cc2oc3ccccc3c2cc1OC	86.5*	-86.5	1.3	-1.3	-1.8
Cc1ccc(NC(=O)C(c2ccc(Cl)cc2)N2CCOCC2)cc1 (stereo not drawn)	-16.6	16.6	-12.6	43.2*	-1.5
N#CC1(NC(=O)COc2ccc3ccc(=O)oc3c2)CCCCC1	-7.6	7.6	-6.4	-1.5	-1.1
COc1cc(/C=N/NC(=O)C(=O)NCc2ccco2)cc(Br)c1O	x	x	7.5	2.5	-1.2
COc1ccccc1NC(=O)CN1CCC(c2nc3ccccc3[nH]2)CC1	-2.8	2.8	1.8	x	-1.1
COc1ccccc1CC(=O)Nc1cccc(C)n1	2.4	-2.4	-2.4	57.6*	17.1
O=C(Cn1nc(-c2ccccc2)c2ccccc2c1=O)NCCO	-6.9	6.9	-10.7	-6.8	0.2
O=C(C1CC(=O)N(c2ccc3c(c2)OCCO3)C1)N1CCN(S(=O)(=O)c2ccc(F)cc2)CC1 (stereo not drawn)	-23.8	23.8	-5.3	68.1*	-1.9
